Assay outcomes (PubChem BioAssay)
Shown are actives, neighbours in structure and some others; about 3.6% of the full set was active somewhere.
PfHsp90 yeast 2 = reduces growth (ATP signal) of yeast expressing P. falciparum Hsp90; inhibition, % at 9.4 µM; AID 504621; S. cerevisiae expressing PfHsp90, BacTiter-Glo ATP, 48 h; yeast lacking PDR1 and PDR3 efflux regulators; actives 0.32% (n = 310,000);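 active means every replicate shows inhibition above about 80%, whatever the replicate mean, limit read from the data; inconclusive means mean inhibition reaches the set limit but some replicate falls short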
T cruzi inh = T. cruzi replication inhibition; AID 1885; actives 1.4% (n = 300,000); T. cruzi beta-gal in NIH3T3, luminescence, 90 h; inhibition, % (test concentration not listed);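 active means mean inhibition across valid replicates above about 55%, limit read from the data; inconclusive means mean below that limit but half or more replicates reach it; inactive means mean below it, under half of replicates reach it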;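 further: signal also drops with host cell toxicity which is not excluded here; higher percent means less beta-gal luminescence so fewer parasites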
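System – NIH/3T3 host cells with β-galactosidase reporter T. cruzi · Doses – single 50 nL compound addition per well in DMSO · Reagent – 5000 T. cruzi trypomastigotes/well · Medium – Low-serum DMEM with 2% FBS · Timing – ≥90 h infection period, 3 h prior cell attachment · Evaluation – parasite load inhibition, % · Technique – GalScreen luminescence, 60 min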
SKKanGAS inh = inhibitors of SKKanGAS S. pyogenes growth in kanamycin (SK-promoter or general growth effect). BacTiter-Glo, 6 h. inhibition, % at 7.5 µM. actives 1.3% (n = 300,000). AID 1662;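 active means mean replicate score, as percent of positive control median, at least 50; inconclusive means mean below 50 but one replicate at or above 50; inactive means mean and every replicate below 50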;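 further: strain carries kanamycin resistance gene driven by streptokinase promoter and grows in 40 µg/ml kanamycin; loss of luminescence reflects streptokinase promoter inhibition or plain growth inhibition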
CSC inhib = blocks cancer stem cells; cancer stem cell-like cells viability, luminescence; inhibition, % at 7.5 µM; actives 1.1% (n = 300,000); in the data active means inhibition above about 75%; inconclusive means no clear call, values can overlap the other calls; tested in HMLE shEcad cells
Beta apoptosis = beta cell apoptosis inhibition; actives 0.8% (n = 300,000); INS-1E cytokine-induced death, ATP luminescence, 48 h; percent of positive-control rescue, neutral wells zero; protection from apoptosis, % (no concentration beside the values);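 active means Every replicate reaches about 75%, or at least half do and their mean reaches it too, limit read from the data; inconclusive means At least half of replicates reach the limit but their mean does not; inactive means Under half of replicates reach the limit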;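 further: higher means more ATP so stronger rescue from cytokine killing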
HIF act = HIF pathway transcriptional activation; actives 0.32% (n = 300,000); activation, % at 7.5 µM (by protocol); U2OS HRE-luciferase reporter, luminescence; normalized: DMSO 0%, desferrioxamine 100%; AID 1910;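 active means mean activation of at least 10% of the iron chelator positive control signal, with at least half of replicates also reaching 10%; inconclusive means mean and replicate majority disagree about reaching 10%; inactive means mean and most replicates under 10%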
Numbers stand for hits; 0 = inactive; ? = inconclusive; - = not tested or not shown.

SMILES	PfHsp90 yeast 2	T cruzi inh	SKKanGAS inh	CSC inhib	Beta apoptosis	HIF act
Cc1ccc(C)c(-c2nnc(NC(=O)CCS(=O)(=O)c3ccccc3)o2)c1	-	0	51	0	0	0
O=C(Nc1ccc(Cl)cc1)Nc1nc(-c2sccc2Br)cs1	0	0	0	0	0	0
COc1ccc(/C=N/Nc2cc(C)nc3ccc(OC)cc23)c(OC)c1	0	58	0	101	117	0
Cc1ccc(C(=O)/C=C/c2cc(Br)cc(Br)c2O)o1	0	0	66	94	0	0
COC(=O)[C@@]12CCCCN1[C@H](c1ccc(-c3ccc(C(C)=O)cc3)c(OC)c1)[C@@H]1C(=O)N(C)C(=O)[C@@H]12	0	0	0	0	0	0
COc1cc(NC(=O)CNc2cccc(S(=O)(=O)N3CCOCC3)c2)cc(OC)c1	0	-	-	-	-	-
CCC(=O)NC(=S)NNC(=O)c1ccc(OC)cc1	-	0	0	0	-	0
Cc1c(N/N=C(\C#N)C(=O)c2ccc(Cl)cc2)c(=O)n(-c2ccccc2)n1C	0	0	100	0	76	0
CCC(=O)NC(c1ccc(Cl)cc1Cl)c1ccc2cccnc2c1O (stereo not drawn)	111	67	64	104	104	102
O=C(CN(Cc1ccc(F)cc1)C(=O)CCC(=O)Nc1nccs1)NCC1CCCO1 (stereo not drawn)	0	0	0	-	0	31
COc1ccc(CCNCC(O)COc2cccc(C(C)=O)c2)cc1OC (stereo not drawn)	0	56.0	0	-	-	0
Cc1ccc(OCCNC(=O)CCc2nc3sc4c(c3c(=O)[nH]2)CCCC4)cc1	-	0	0	0	0	45
COc1cc(C(=O)NNC(=S)NC(=O)/C=C/c2ccccc2)cc(OC)c1OC	0	0	93	-	-	0
CC(C)(Oc1ccc(Cl)cc1)C(=O)NNC(=O)c1ccc(Br)o1	0	-	-	0	0	-
C=CCn1c(NC(=O)c2ccc(C)cc2)nc2ccccc21	0	61	59	0	0	0
COC(=O)CCN(C(=O)c1cc([N+](=O)[O-])cc([N+](=O)[O-])c1)c1ccccn1	0	65	0	0	0	0
Cc1cc(=O)cc(C)n1-c1ccccc1Br	0	0	0	0	0	0
CCCCCCCNC(=O)C1(CC2CC(c3ccccc3)=NO2)CCN(C(=O)c2ccccc2)CC1 (stereo not drawn)	0	-	-	0	0	-
CC1(c2ccccc2)CC(C)(C)N2C(=O)/C(=C3\SC(=S)NC3=O)c3cccc1c32 (stereo not drawn)	0	0	114	105	0	0
COc1ccc(-c2oc3cccnc3c2C#CCO)cc1	0	0	0	0	0	0
Cc1nnc(C)n1/N=C/c1c(O)ccc2ccccc12	0	0	0	0	0	0
CCCCCCn1ccc(=N)cc1	0	-	0	0	120	0
CC(NC(=O)CSc1ncccn1)c1ccc(Cl)cc1Cl (stereo not drawn)	0	0	0	0	0	0
COc1ccc(CC(=O)Oc2ccc(C)cc2Br)cc1S(=O)(=O)N1CCOCC1	0	0	0	0	0	0
COc1cc(/C=N/Nc2nc(Nc3ccccc3)nc(N3CCOCC3)n2)ccc1OC(=O)c1ccco1	0	62.3	0	0	0	0
SMILES	PfHsp90 yeast 2	T cruzi inh	SKKanGAS inh	CSC inhib	Beta apoptosis	HIF act
O=C(CN1CCCc2ccccc21)N/N=C/c1ccc(F)cc1F	0	0	0	0	0	0
CCC(CO)Oc1cc(NCc2ccc(C)c(C)c2)c2ncn(C(C)C)c2c1 (stereo not drawn)	0	-	-	-	101	-
Cc1cc(NC(=O)COC(=O)c2cc([N+](=O)[O-])ccc2N2CCOCC2)ccc1Br	-	0	0	0	0	0
Cc1ccc(C(=O)N2CCC3CC2c2cc(-c4ccc5c(c4)OCO5)ccc23)cc1 (stereo not drawn)	0	-	-	-	-	-
CC1C=CC=CC=CC=CC=CC=CC=CC(OC2OC(C)C(O)C(N)C2O)CC2OC(O)(CC(O)CC(O)C(O)CCC(O)CC(O)CC(=O)OC(C)C(C)C1O)CC(O)C2C(=O)O (stereo not drawn)	0	-	-	-	-	-
Clc1cccc(CN2CCc3c([nH]c4ccccc34)C2)c1Cl	0	0	0	111	0	0
CC(C(=O)N1CCc2ccccc21)N1CCN(Cc2ccccc2)CC1 (stereo not drawn)	0	56	0	0	0	0
O=C(COC(=O)c1cc[n+]([O-])cc1)Nc1c(Cl)cccc1C(F)(F)F	0	0	0	0	-	0
Cc1ccc(/C(N)=N/OC(=O)c2cccc(Cn3cc(C(F)(F)F)ccc3=O)c2)cc1	0	0	0	0	99	0
COC(=O)C(Nc1ccccc1Cl)(c1cc(C)c(O)c(C)c1)C(F)(F)F (stereo not drawn)	0	0	88	0	0	0
CCN(CC1CCCO1)C(=O)c1cc(COc2ccc(F)cc2F)on1 (stereo not drawn)	0	0	0	0	0	0
Cc1ccc(C)c(S(=O)(=O)c2c(C)cc(C)nc2Cl)c1	0	0	0	0	0	0
CCOC(=O)NC(=O)/C(C#N)=N\Nc1ccc(Cl)cc1	0	0	0	0	-	0
COc1ccc(NC(=O)c2nc[nH]c2C(=O)N[C@@H](CC(C)C)C(=O)OC(C)(C)C)cc1	0	0	75.5	133.0	0	0
CN1CCN(C(=O)CCCN2C(=O)/C(=C/c3cccc(Br)c3)SC2=S)CC1	0	66	0	-	-	0
CCCCOC(=O)Nc1ccc(S(=O)(=O)Nc2nc(C)cc(C)n2)cc1	-	0	0	-	0	0
O=C1c2cccc3cccc(c23)C(=O)N1CCN1CCN(C(=S)Nc2ccc(F)cc2)CC1	-	0	0	0	0	0
O=C(C1=C[C@@H](c2ccc(C(F)(F)F)cc2)C[C@@H](OCCCCO)O1)N1CCN(Cc2ccccc2)CC1	0	0	0	0	116	0
CC(C)[C@H](NC(=O)c1ccc(Cl)cc1Cl)C(=O)OCc1nc2ccsc2c(=O)[nH]1	0	-	-	-	-	-
C(=N\Nc1nc(-c2ccccn2)nc2ccccc12)/c1ccccc1	-	0	98	83	92	0
O=[N+]([O-])c1ccc(OCCCCN2CCCCC2)cc1	0	0	0	0	0	189
FC(F)(F)c1cc(-c2ccco2)nc(-n2cnc3ccccc32)n1	0	0	0	0	0	0
COc1ccc(-c2cccc([C@H]3[C@@H]4C=CCC[C@@]4(C)C(=O)N3Cc3ccccc3)c2)cc1	0	0	0	82	0	0
O=C(/C=C/c1cccc([N+](=O)[O-])c1)Nc1ccc(NC(=O)c2cccs2)cc1	0	0	0	0	0	-
COc1ccc2nc(C)cc(N/N=C/c3ccccc3)c2c1	0	-	-	97	96	-
Cc1cccc(C(=O)NC(=S)NNC(=O)c2cccs2)c1	0	0	51	0	0	0
Nc1nc(CN2CCCCCC2)nc(Nc2ccccc2)n1	0	0	0	0	0	0
COc1ccc(N=Nc2cc(-c3ccccc3)ccc2O)cc1	0	0	55.8	0	0	0
